Article PMC7993319 (Clinical and Translational Science, 2020)
Read-outs that look alike come from different tables or passages of the source.

Tests used:
[1] = Safety monitoring in the trial; assay type: in vivo, human (patient with ALK‐positive NSCLC)
Method in brief: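 Safety was monitored by physical examination and laboratory tests on days 1 and 15, with safety visits on days 8 and 29. Triplicate 12-lead recordings were taken predose on day 1 (before the oral CYP3A inhibitor, 150 mg q.d. from day 2) and on days 8 and 15 of co-treatment with the ALK inhibitor. QT was corrected by Fridericia.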

[2] = cited from earlier work
[3] = assay type: in vivo, human (patients with ALK‐positive NSCLC); details: for Crizotinib Cmin,ss: enrolled patient; for AUC(0-t): human, oral, Crizotinib AUC0–12, enrolled patient
Method in brief: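 Patients on standard oral ALK inhibitor (250 mg b.i.d., ≥14 days) with trough <310 ng/mL got oral CYP3A inhibitor 150 mg q.d. from day 2 for 14 days. Plasma sampled predose and 0.5–12 h (11 points) on days 1 and 15, plus trough on day 8. LC-MS/MS with ether extraction, isotope-labelled internal standard, 1–5,000 ng/mL. AUC0–12 by noncompartmental analysis.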

NSCLC = details: cited from earlier work
[4] = co‐administration of CYP3A‐inducing rifampin; cited from earlier work
ALK = details: lactam metabolite, two diastereoisomers; cited from earlier work

Compound: CC(C)c1nc(CN(C)C(=O)N[C@@H](CCN2CCOCC2)C(=O)N[C@H](CC[C@H](Cc2ccccc2)NC(=O)OCc2cncs2)Cc2ccccc2)cs1 [cobicistat]
- QTcF ([1]; day 8 of cobicistat treatment, with crizotinib): 410 ms
- Heart rate ([1]; day 15, crizotinib plus cobicistat): 54 bpm
- QTcF ([1]; day 15 of cobicistat treatment, with crizotinib): 413 ms
- Safety signals / adverse events ([1]; single patient, crizotinib 250 mg b.i.d. plus cobicistat 150 mg q.d. for 14 days): No safety signals occurred
- Laboratory changes ([1]; single patient, crizotinib plus cobicistat): no significant laboratory changes except a grade I increase in transaminases

Compound: CCc1cc2c(cc1N1CCC(N3CCOCC3)CC1)C(C)(C)c1[nH]c3cc(C#N)ccc3c1C2=O [alectinib]
- Increase of combined AUC of alectinib and the M4 metabolite ([2]; administration of the CYP3A inhibitor posaconazole): 36%
- CYP3A contribution to clearance ([2]; alectinib): 40–50%

Compound: C[C@@H](Oc1cc(-c2cnn(C3CCNCC3)c2)cnc1N)c1c(Cl)ccc(F)c1Cl [crizotinib]
- Mean crizotinib Cmin,ss at screening ([3]; 7 screened patients, oral crizotinib 250 mg b.i.d., steady state, plasma): 279 ± 77 ng/mL
- AUC0–12 ratio ([3]; crizotinib with cobicistat (14 days) vs baseline): 1.78
- Crizotinib Cmin,ss ([3]; day 1, before cobicistat, crizotinib 250 mg b.i.d.): 158 ng/mL
- Crizotinib Cmin,ss ([3]; day 8, with oral cobicistat 150 mg q.d.): 308 ng/mL
- AUC(0-t) ([3]; plasma, after 14 days of cobicistat treatment): 3920 ng·h/mL
- AUC(0-t) ([3]; plasma, baseline (before cobicistat), steady state): 2210 ng·h/mL
- Underexposed patients (Cmin,ss < 310 ng/mL) ([3]; unselected NSCLC population screened (5 of 7 patients)): 71%
- Increase of crizotinib AUC0–12 ([3]; with cobicistat for 14 days vs before cobicistat): 78%
- Hazard ratio (progression-free survival model) (NSCLC; lowest quartile vs. the combined upper three quartiles, 90% confidence interval: 1.62–6.36): 3.2
- ORR (NSCLC; quartile with the highest Cmin,ss): 60–75%
- ORR (NSCLC; quartile with the lowest Cmin,ss (< 310 ng/mL)): 24–47%
- Decrease of crizotinib AUC [4]: 72%
- QTcF ([1]; before cobicistat treatment, on crizotinib, triplicate ECG): 394 ms
- Heart rate ([1]; day 1, before cobicistat, on crizotinib): 56 bpm

Compound: CCc1cc2c(cc1N1CCC(NCCO)CC1)C(C)(C)c1[nH]c3cc(C#N)ccc3c1C2=O [M4]
- Activity of metabolite relative to alectinib [2]: equipotently active

Compound: C[C@@H](Oc1cc(-c2cnn(C3CCNC(=O)C3)c2)cnc1N)c1c(Cl)ccc(F)c1Cl (some centres unmarked) [PF‐06260182]
- ALK‐inhibiting activity (ALK): 4–8%
